Reference: ChEMBL document CHEMBL4052594, “Discovery of Pyrrolidine-Containing GPR40 Agonists: Stereochemistry Effects a Change in Binding Mode” (J Med Chem, 2017)
The source made the active and inactive calls. The rule behind the calls is not given here.

How the values were obtained:
[1] = biological target: Free fatty acid receptor 1 (Mus musculus) (UniProt Q76JU9); assay: Agonist activity at mouse GPR40 inducibly expressed in HEK293 cells assessed as increase in intracellular calcium flux measured for 100 secs by FLIPR assay; type: functional, cell-based
[2] = biological target: T1, Free fatty acid receptor 1 (Homo sapiens, UniProt O14842); assay: Agonist activity at human GPR40 inducibly expressed in HEK293 cells assessed as increase in intracellular calcium flux measured for 100 secs by FLIPR assay; type: functional, cell-based
[3] = biological target: T2, Free fatty acid receptor 1 (Mus musculus, UniProt Q76JU9); assay: Agonist activity at mouse GPR40 expressed in CHO-A12 cells assessed as increase in intracellular calcium flux measured for 100 secs by FLIPR assay; type: functional, cell-based
[4] = biological target: T1, Free fatty acid receptor 1; assay: Agonist activity at human GPR40 transfected in HEK293 cells assessed as induction of cAMP accumulation incubated for 30 to 45 mins by HTRF assay; type: functional, cell-based
[5] = biological target: T1, Free fatty acid receptor 1; assay: Intrinsic activity at human GPR40 transfected in HEK293 cells assessed as induction of cAMP accumulation at 16.7 uM incubated for 30 to 45 mins by HTRF assay relative to […]; type: functional, cell-based
[6] = biological target: T1, Free fatty acid receptor 1; assay: Potentiation of DHA-induced agonist activity at human GPR40 inducibly expressed in HEK293 cells assessed as increase in intracellular calcium flux at 10 nM measured for 100 secs by FLIPR assay; type: functional, cell-based
Procedure, shortened: (§1)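 Ca2+ FLIPR concentration-response to DHA in inducible hGPR40 cells, alone or with fixed added test compound (3 nM or 10 nM); curve shift assessed.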

[7] = biological target: T1, Free fatty acid receptor 1; assay: Potentiation of DHA-induced agonist activity at human GPR40 inducibly expressed in HEK293 cells assessed as increase in intracellular calcium flux at agonism EC50 measured for 100 secs by FLIPR assay; type: functional, cell-based
[8] = biological target: T1, Free fatty acid receptor 1; assay: Agonist activity at human GPR40 expressed in CHO-A12 cells assessed as increase in intracellular calcium flux measured for 100 secs by FLIPR assay; type: functional, cell-based
[9] = biological target: T1, Free fatty acid receptor 1; assay: Binding affinity to human GPR40 expressed in HEK293 cell membranes after 1 hr by radioligand displacement based scintillation counting method
Procedure, shortened: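 Binding of human GPR40 measured as Ki against a radioligand. Mean of at least two runs. Displacement of the label appears as a negative slope and potentiation as a positive one.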

Mus musculus [10] = assay: Antidiabetic activity in C57BL/6J mouse assessed as change in plasma glucose AUC (0 to 120 mins) at 1 mg/kg, po administered 1 hr prior to glucose challenge by oral glucose tolerance test; type: functional
Procedure, shortened: (§2)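 C57BL/6J mice dosed orally at 0.3 or 1 mg/kg 1 h before an oral glucose bolus. Plasma glucose sampled at -60, -20, 0, 20, 40, 60 and 120 min; glucose AUC0-120 expressed relative to vehicle.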

[11] = biological target: T2, Free fatty acid receptor 1; assay: (§3) Agonist activity at GPR40 in mouse STC1 cells assessed as induction of GLP-1 secretion measured after 1 hr by HTRF assay; type: cell-based
[12] = biological target: Free fatty acid receptor 1 (Mus musculus) (UniProt Q76JU9); assay: Intrinsic activity at mouse GPR40 expressed in CHO-A12 cells assessed as increase in intracellular calcium flux at 8.3 uM measured for 100 secs by FLIPR assay […]; type: functional, cell-based
[13] = Antagonist activity at sodium channel (unknown origin); details: human
[14] = biological target: T3, Nuclear receptor subfamily 1 group I member 2 (Homo sapiens, UniProt O75469); assay: Antagonist activity at PXR (unknown origin); type: ADME
T3 sequence (O75469 whole entry): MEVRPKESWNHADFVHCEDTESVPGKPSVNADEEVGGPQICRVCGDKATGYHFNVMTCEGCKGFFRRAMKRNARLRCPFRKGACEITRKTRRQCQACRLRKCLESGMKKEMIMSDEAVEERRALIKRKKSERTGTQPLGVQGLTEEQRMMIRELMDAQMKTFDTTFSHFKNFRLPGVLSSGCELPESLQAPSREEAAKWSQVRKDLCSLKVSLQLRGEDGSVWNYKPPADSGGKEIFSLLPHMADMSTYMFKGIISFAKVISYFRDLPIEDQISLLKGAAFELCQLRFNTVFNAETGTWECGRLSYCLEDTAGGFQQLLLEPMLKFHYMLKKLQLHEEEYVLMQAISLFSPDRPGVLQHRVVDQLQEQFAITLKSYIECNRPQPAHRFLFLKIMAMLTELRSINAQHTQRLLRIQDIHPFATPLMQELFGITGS

PPARgamma = biological target: T4, PPARgamma (Homo sapiens, UniProt P37231); assay: Transactivation of human Gal4 fused PPARgamma-LBD expressed in HEK293 cells at 4.8 uM after 18 hrs by luciferase reporter gene assay relative to […]; type: cell-based; details: HEK293 cells expressing Gal4-fused human PPARgamma-LBD
T4 sequence (P37231 whole entry): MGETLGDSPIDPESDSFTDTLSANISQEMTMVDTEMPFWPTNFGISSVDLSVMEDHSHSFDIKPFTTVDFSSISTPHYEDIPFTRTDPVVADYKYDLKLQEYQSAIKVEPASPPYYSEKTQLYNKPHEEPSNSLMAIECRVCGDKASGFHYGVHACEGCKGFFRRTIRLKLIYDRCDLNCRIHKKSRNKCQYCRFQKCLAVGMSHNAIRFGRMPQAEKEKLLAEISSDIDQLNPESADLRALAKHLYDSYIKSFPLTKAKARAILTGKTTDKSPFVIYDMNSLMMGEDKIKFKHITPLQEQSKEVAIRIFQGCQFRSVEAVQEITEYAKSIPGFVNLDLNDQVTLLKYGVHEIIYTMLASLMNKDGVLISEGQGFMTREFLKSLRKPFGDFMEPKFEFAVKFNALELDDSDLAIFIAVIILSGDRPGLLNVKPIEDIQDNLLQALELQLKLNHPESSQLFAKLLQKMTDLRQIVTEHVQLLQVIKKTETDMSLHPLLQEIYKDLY

[15] = biological target: T5, Peroxisome proliferator-activated receptor gamma (Homo sapiens, UniProt P37231); assay: Transactivation of human Gal4 fused PPARgamma-LBD expressed in HEK293 cells after 18 hrs by luciferase reporter gene assay; type: cell-based
T5 sequence (P37231 whole entry): T4 sequence (P37231 whole entry)
Procedure, shortened: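 Gal4 gene reporter transactivation assay for PPARγ; EC50 and Ymax reported.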

Rattus norvegicus [16] = assay: Toxicity in rat assessed as induction of hyperactivity at 80 mg/kg administered as single dose; type: organism-based; details: in vivo
Procedure, shortened: (§4)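 Male rats fitted with telemetry received a single 80 mg/kg dose. Heart rate and blood pressure recorded by telemetry; locomotor activity monitored.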

Rattus norvegicus [17] = assay: Toxicity in rat assessed as effect on mean arterial blood pressure at 80 mg/kg administered as single dose; type: organism-based; details: in vivo; procedure, shortened: as §4
[18] = biological target: T5, Peroxisome proliferator-activated receptor gamma; assay: Binding affinity to PPARgamma (unknown origin); type: ADME
[19] = Terminal half life in CD-1 mouse at 0.2 mg/kg, iv by LC-MS/MS analysis; type: ADME, organism-based; details: in vivo, read-out: beta t1/2 (converted)
Cytochrome P450 3A4 = Cytochrome P450 3A4 (Homo sapiens, UniProt P08684); assay: Inhibition of CYP3A4 (unknown origin); type: ADME
[20] = Half life in human liver microsomes; type: ADME, microsome
[21] = Half life in mouse liver microsomes; type: ADME, microsome
[22] = biological target: Free fatty acid receptor 1 (Mus musculus) (UniProt Q76JU9); assay: Agonist activity at GPR40 in C57BL/6J mouse primary pancreatic islets assessed as increase in glucose-stimulated insulin secretion after 1 hr by ELISA
Procedure, shortened: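 Primary islets isolated from mice; insulin secretion measured across 0.016-2.0 µM compound to assess glucose-stimulated insulin secretion.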

[23] = biological target: T1, Free fatty acid receptor 1; assay: Potentiation of DHA-induced agonist activity at human GPR40 inducibly expressed in HEK293 cells assessed as increase in intracellular calcium flux at 3 nM measured for 100 secs by FLIPR assay; type: functional, cell-based; procedure, shortened: as §1
[24] = Volume of distribution at steady state in CD-1 mouse at 0.2 mg/kg, iv by LC-MS/MS analysis; type: ADME, organism-based; details: in vivo, read-out: Vdss
Rattus norvegicus [25] = assay: Toxicity in rat assessed as effect on heart rate at 80 mg/kg administered as single dose; type: organism-based; details: in vivo; procedure, shortened: as §4
[26] = Fraction unbound in mouse plasma; type: ADME, cell-free
Mus musculus [27] = assay: Decrease in blood glucose level in C57BL/6J mouse at 0.3 mg/kg, po administered 1 hr prior to glucose challenge measured up to 120 mins by oral glucose tolerance test; type: functional, organism-based; procedure, shortened: as §2
[28] = Half life in cynomolgus monkey liver microsomes; type: ADME, Macaca fascicularis, microsome
[29] = Oral bioavailability in C57BL6 mouse at 0.5 mg/kg; type: ADME, organism-based; details: in vivo
[30] = biological target: T6, Peroxisome proliferator-activated receptor gamma (Mus musculus, UniProt P37238); assay: Agonist activity at PPARgamma in mouse 3T3L1 cells assessed as increase in insulin induced adipocyte differentiation by measuring free glycerol levels at 3 uM; type: cell-based
T6 sequence (P37238 whole entry): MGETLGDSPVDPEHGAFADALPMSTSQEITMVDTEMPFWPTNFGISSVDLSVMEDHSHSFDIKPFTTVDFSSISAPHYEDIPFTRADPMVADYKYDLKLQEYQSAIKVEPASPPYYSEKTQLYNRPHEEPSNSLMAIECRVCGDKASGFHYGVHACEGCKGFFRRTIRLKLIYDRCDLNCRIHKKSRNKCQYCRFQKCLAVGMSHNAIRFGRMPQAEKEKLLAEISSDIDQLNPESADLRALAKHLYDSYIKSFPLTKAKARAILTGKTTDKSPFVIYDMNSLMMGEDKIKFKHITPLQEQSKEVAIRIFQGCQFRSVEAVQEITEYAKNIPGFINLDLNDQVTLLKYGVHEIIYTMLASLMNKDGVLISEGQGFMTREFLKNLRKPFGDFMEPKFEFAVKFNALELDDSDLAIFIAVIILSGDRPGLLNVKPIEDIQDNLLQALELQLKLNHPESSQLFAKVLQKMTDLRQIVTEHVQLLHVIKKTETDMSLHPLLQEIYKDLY
Procedure, shortened: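 3T3L1 cells incubated with compound at 3 µM; free glycerol levels measured as a marker of PPARγ-mediated adipocyte differentiation.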

[31] = Fraction unbound in human plasma; type: ADME, cell-free
[32] = Clearance in CD-1 mouse at 0.2 mg/kg, iv by LC-MS/MS analysis; type: ADME, organism-based; details: in vivo
[33] = Cmax in C57BL/6J mouse at 10 mg/kg, po; type: ADME, organism-based; parameters: dose 10 mg/kg, route oral; details: in vivo
[34] = biological target: T1, Free fatty acid receptor 1; assay: Partial agonist activity at human GPR40 inducibly expressed in HEK293 cells assessed as increase in intracellular calcium flux measured for 100 secs by FLIPR assay; type: functional, cell-based
[35] = AUC (0 to 4 hrs) in C57BL/6J mouse at 10 mg/kg, po; type: ADME, organism-based; parameters: time < 4 hr, dose 10 mg/kg, route oral; details: in vivo
[36] = biological target: Free fatty acid receptor 1 (Mus musculus) (UniProt Q76JU9); assay: as §3; type: cell-based
Mus musculus [37] = assay: Antidiabetic activity in C57BL/6J mouse assessed as reduction of plasma glucose excursion at 10 to 100 mg/kg, po pretreated for 1 hr followed by glucose challenge measured up to 120 mins by iGTT; type: functional, organism-based

T2 sequence (Q76JU9 whole entry): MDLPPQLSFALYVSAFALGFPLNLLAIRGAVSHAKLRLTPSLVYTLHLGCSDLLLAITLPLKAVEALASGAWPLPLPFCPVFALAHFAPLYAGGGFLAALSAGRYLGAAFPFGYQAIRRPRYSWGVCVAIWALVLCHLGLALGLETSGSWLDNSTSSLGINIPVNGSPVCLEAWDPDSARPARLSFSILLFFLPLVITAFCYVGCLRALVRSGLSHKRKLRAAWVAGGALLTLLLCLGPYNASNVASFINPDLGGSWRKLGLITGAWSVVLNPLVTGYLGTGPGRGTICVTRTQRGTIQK
Free fatty acid receptor 1 (Mus musculus), sequence (Q76JU9 whole entry): as above
T1 sequence (O14842 whole entry): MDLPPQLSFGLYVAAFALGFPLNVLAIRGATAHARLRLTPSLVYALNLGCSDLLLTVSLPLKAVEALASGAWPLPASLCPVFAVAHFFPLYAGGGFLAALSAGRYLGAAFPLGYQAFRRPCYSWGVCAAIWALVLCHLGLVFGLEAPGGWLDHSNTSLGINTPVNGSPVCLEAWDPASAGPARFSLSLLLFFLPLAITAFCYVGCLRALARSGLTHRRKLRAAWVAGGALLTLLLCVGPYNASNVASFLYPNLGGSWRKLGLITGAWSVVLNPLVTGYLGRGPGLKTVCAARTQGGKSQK
Cytochrome P450 3A4, sequence (P08684 whole entry): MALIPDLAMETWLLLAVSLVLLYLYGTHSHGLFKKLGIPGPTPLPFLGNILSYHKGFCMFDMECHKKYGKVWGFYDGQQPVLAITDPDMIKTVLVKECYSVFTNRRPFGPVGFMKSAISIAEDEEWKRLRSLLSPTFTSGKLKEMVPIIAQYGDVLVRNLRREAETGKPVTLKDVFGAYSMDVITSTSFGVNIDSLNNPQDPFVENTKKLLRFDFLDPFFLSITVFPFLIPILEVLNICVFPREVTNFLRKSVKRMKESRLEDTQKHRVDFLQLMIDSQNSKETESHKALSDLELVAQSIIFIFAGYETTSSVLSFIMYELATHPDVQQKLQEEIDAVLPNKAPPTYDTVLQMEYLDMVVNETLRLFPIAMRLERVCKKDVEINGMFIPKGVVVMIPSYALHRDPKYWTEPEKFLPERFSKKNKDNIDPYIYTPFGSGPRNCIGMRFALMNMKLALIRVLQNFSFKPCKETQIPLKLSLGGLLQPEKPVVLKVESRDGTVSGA

SMILES	EC50 [3]	EC50 [4]	Intrinsic activity [5]	EC50 [8]	Ki [9]	Activity (Mus musculus [10])	EC50 [11]	Intrinsic activity [12]	inhibition (INH) [14]	Emax at 18 h, 4.8 µM (PPARgamma)	EC50 [15]	other results
COc1ccc(F)c(-c2ccc(Cc3ccc(N4CC(C(F)(F)F)CC4CC(=O)O)cc3)c(C)c2)c1 (mixture of isomers)												Activity [1]: Active; Activity [2]: Active
COc1ccc(F)c(-c2ccc(Cc3ccc(N4C[C@@H](C(F)(F)F)C[C@H]4CC(=O)O)cc3)c(C)c2)c1	2400 nM	2400 nM	28%	490 nM	45 nM	inactive	3200 nM	46%				Activity [6]: inactive; Activity [7]: inactive
Cc1ccccc1COc1ccc(N2CCC[C@H]2CC(=O)O)cc1	3400 nM			190 nM				41 to 73%	Active			inhibition (INH) [13]: Active
O=C(O)C[C@@H]1CCCN1c1ccc(OCc2ccc(Cl)cc2Cl)cc1	4500 nM			340 nM	890 nM			54 to 66%	Active	54%	17000 nM	INH [13]: 4 µM
COc1ccc(F)c(-c2ccc(Cc3ccc(N4C[C@H](C(F)(F)F)C[C@@H]4CC(=O)O)cc3)c(C)c2)c1	54 nM	210 nM	140%	110 nM		39%	330 nM	210%		40%	4400 nM	Activity (Rattus norvegicus [16]): Toxic; Activity (Rattus norvegicus [17]): Non-Toxic; Activity [18]: 1.6 µM; half-life [19]: 7 h; IC50 (Cytochrome P450 3A4): 1700 nM; half-life [20]: > 2 h; half-life [21]: > 2 h; Activity [22]: Dose-dependent effect; Activity [23]: Active; Vd [24]: 0.1 L/kg; Activity (Rattus norvegicus [25]): Non-Toxic; fraction unbound [26]: 0.011; Activity (Mus musculus [27]): inactive; half-life [28]: > 2 h; bioavailability [29]: 83%; Activity [30]: Active; fraction unbound [31]: 0.001; clearance [32]: 0.2 mL/min/kg
Cc1ccccc1Oc1ccc(N2C[C@@H](C(F)(F)F)C[C@H]2CC(=O)O)cc1	330 nM	> 20000 nM	5%	73 nM	35 to 39 nM			84%				Cmax [33]: 4.7 µM; Activity [34]: Active; AUC(0-t) at 4 h [35]: 7 µM·h; Activity [36]: inactive; Activity (Mus musculus [37]): inactive
